In PMC10134466 (ACS Omega, 2023):

How the values were obtained:
[1] = test system: HeLa cells; conditions: cited from earlier work
[2] = test system: sheep erythrocytes; assay: Hemolytic activity; type: cell-based; conditions: sheep RBC 2% v/v, 37 °C, 1 h
How it was run: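 Fresh sheep RBCs were washed in PBS pH 7.4 until the supernatant was clear, with 1000 rpm, 8 min spins. RBCs were exposed to test compound at 2000–5 μg/mL in PBS containing 5% DMSO, then centrifuged 1000 rpm, 8 min at RT. Supernatant absorbance was read at 540 nm, with 630 nm background. Controls: PBS/5% DMSO (negative) and 1% v/v Triton X-100 (positive).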

[3] = test system: BT-474 3D spheroids; assay: 3D dose–response assay, liquid-overlay spheroids; type: cell-based, human; conditions: 24 h treatment, n = 3/dose
How it was run: (§1)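 Spheroids formed by liquid overlay: 250,000 cells/mL in round-bottom nonadherent wells with 2.5% v/v Matrigel, centrifuged 10 min at 1000 rpm, then matured 4 days. Test compound DMSO stocks were serially diluted 1:2 to 10,000–80 μg/mL and diluted 10-fold in wells (final DMSO ≤1% v/v), in triplicate. Incubation 24 h at 37 °C, 5% CO2; viability by CellTiter 3D luminescence. Absolute IC50 by nonlinear regression.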

[4] = test system: AU565 human breast adenocarcinoma cells; assay: 2D dose–response assay; type: cell-based; conditions: 24 h treatment, n = 3/dose
How it was run: (§2)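 Cells were trypsinized, seeded at 250,000 cells/mL in 96-well plates and cultured 24 h before dosing. Test compound was dissolved in 100% DMSO and serially diluted 1:2 in media to 5000–40 μg/mL dosing solutions, which were diluted 10-fold in the well (final DMSO ≤1%), in triplicate. Plates were incubated 24 h at 37 °C, 5% CO2, then viability was read by CCK-8. Controls: cell-free media and untreated cells. Absolute IC50 was calculated.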

[5] = test system: erythrocytes; conditions: therapeutic dose used for viral inactivation; cited from earlier work
[6] = test system: MDA-MB-231 triple negative human breast adenocarcinoma cells; assay: 2D dose–response assay; type: cell-based; conditions: 24 h treatment, n = 3/dose
How it was run: as §2

[7] = test system: MCF-7 human breast epithelial adenocarcinoma cells; assay: 2D dose–response assay; type: cell-based; conditions: 24 h treatment, n = 3/dose
How it was run: as §2

[8] = test system: osteoblasts; conditions: 5 μM; cited from earlier work
[9] = Critical micelle concentration; type: physicochemical; conditions: 0.1 M NaHCO3, pH 8.7, 22 °C
How it was run: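 Surface tension across a concentration series was measured by Wilhelmy platinum-plate tensiometry on freshly prepared samples, in triplicate. Separate linear regressions were fitted to the declining and flat regions of the surface tension–concentration curve; their intersection gave the CMC.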

[10] = test system: BT-474 cells; assay: CellTox Green cytotoxicity assay: cell lysis; type: cell-based, human; conditions: dosed at IC50; 1, 6, 12, 24 h post exposure
[11] = test system: BT-474 human breast ductal carcinoma cells; assay: 2D dose–response assay; type: cell-based; conditions: 24 h treatment, n = 3/dose
How it was run: as §2

[12] = test system: MDA-MB-231 3D spheroids; assay: 3D dose–response assay, liquid-overlay spheroids; type: cell-based, human; conditions: 24 h treatment, n = 3/dose
How it was run: as §1

[13] = test system: MDA-MB-231 cells; assay: CellTox Green cytotoxicity assay: cell lysis; type: cell-based, human; conditions: dosed at IC50; 1, 6, 12, 24 h post exposure
[14] = test system: nontumorigenic keratinocytes; conditions: 30 μM; cited from earlier work
[15] = test system: CCD1065SK HDF; assay: 2D dose–response assay; type: cell-based, human; conditions: 24 h treatment, nontumorigenic fibroblasts
How it was run: as §2

IC50 3D spheroids BT-474 [3] | IC50 2D monolayer AU565 [4] | IC50 2D monolayer MDA-MB-231 [6] | IC50 2D monolayer MCF-7 [7] | CMC [9] | IC50 2D monolayer BT-474 [11] | IC50 3D spheroids MDA-MB-231 [12] | Substance | IC50 toward HeLa cells [1] | IC50 erythrocytes (50% of RBCs lysed) [2] | concentration at which rapid lysis of erythrocytes occurred [5] | cell viability, osteoblasts [8] | extent of cell lysis, BT-474 [10] | extent of cell lysis, MDA-MB-231 [13] | cell viability, nontumorigenic keratinocytes [14] | IC50 2D monolayer CCD1065SK HDF [15]
 |  |  |  |  |  |  | C15-surfactin | 25.2 µg/mL |  |  |  |  |  |  | 
330 µg/mL | 110 µg/mL | 84 µg/mL | 24 µg/mL | 9.5 µg/mL | 21 µg/mL | 140 µg/mL | Surfactin [Compound 1, reference compound] |  | 38 µg/mL | 40 µM | 100% | cell lysis of both BT-474 and MDA-MB-231 cells was observed | cell lysis of both BT-474 and MDA-MB-231 cells was observed | 100% | 180 µg/mL
 |  |  |  |  |  |  | C15-surfactin-O-methyl ester | 47.7 µg/mL |  |  |  |  |  |  | 
